According to article PMC3288656 (Biochemical pharmacology, 2012):
Values joined by “and” are separate entries in the source; they are usually repeats but may differ in a detail not shown here. Equal entries are not always repeated. Marks after values point to notes of the source that are not given here.

How the values were obtained:
CB1Rs [1] = target: T1, CB1Rs (Mus musculus, UniProt P47746); assay: [35S]GTPγS binding assay; assay type: biochemical; settings: for [35S]GTPγS Binding Emax: concentration-effect curves, mouse brain homogenates, n=3–4; for intrinsic activity at CB1Rs: conclusion from [35S]GTPγS binding data
locomotor activity = assay: Cannabinoid tetrad: locomotor activity by biotelemetry; assay type: in vivo, NIH Swiss mice; settings: for locomotor activity: mice
Procedure, shortened: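 Abdominal biotelemetry probes were implanted in male NIH Swiss mice under ketamine 100 mg/kg plus xylazine 10 mg/kg i.p., with at least 7 days recovery. Mice were housed singly, acclimated at least 2 h, and gave at least 1 h of baseline. They were then dosed i.p. in 1:1:18 ethanol:emulphor:saline (10 mL/kg) and moved to a fresh-bedding cage. Activity was logged every 5 min for at least 10 h. Groups of 5 or 6.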

[2] = test system: core body temperature (hypothermia); assay: Cannabinoid tetrad: core body temperature by biotelemetry; assay type: in vivo, NIH Swiss mice; settings: for minimum core body temperature recorded / time to maximal core body temperature reduction (Tmax): 10 mg/kg, i.p.
catalepsy = assay: Cannabinoid tetrad: catalepsy, horizontal bar test; assay type: in vivo, NIH Swiss mice
Procedure, shortened: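 Catalepsy was measured as time on a horizontal bar in male NIH Swiss mice (groups of 5 or 6, drug-naïve). Dosing was i.p. in 1:1:18 ethanol:emulphor:saline (10 mL/kg). The steel bar was 0.5 cm in diameter and sat 4.0 cm above a platform. Forelimbs went on the bar and hindlimbs on the platform in a rearing posture. Timing ran until both paws left the bar, maximum 30 s. Single trial per time point at 0, 10, 30 and 60 min.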

analgesia (tail flick) = assay: Cannabinoid tetrad: analgesia, tail-flick latency; assay type: in vivo, NIH Swiss mice
Procedure, shortened: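 Male NIH Swiss mice (~25–30 g, drug-naïve, groups of 5 or 6) received i.p. test compound in ethanol:emulphor:saline 1:1:18 at 10 mL/kg. Radiant-heat tail flick used sensitivity 150 and light intensity 369, calibrated so untreated mice respond in 2–4 s, with a 10 s cutoff. The photobeam break stopped the timer. One trial per mouse at 0, 10, 30 and 60 min post-dose.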

CB1Rs [3] = target: T1, CB1Rs; assay: Competition receptor binding with [3H]CP-55,940 in mouse brain homogenates
[4] = drug 10 μM (receptor-saturating)
[5] = drug 1 μM co-incubated with CB1R antagonist O-2050 1 μM
[6] = 10 mg/kg, i.p., relative to vehicle
[7] = JWH-018 3 mg/kg i.p. alone, mice
[8] = M4 10 mg/kg i.p. + JWH-018 3 mg/kg i.p. vs JWH-018 alone

T1 sequence (P47746 whole entry): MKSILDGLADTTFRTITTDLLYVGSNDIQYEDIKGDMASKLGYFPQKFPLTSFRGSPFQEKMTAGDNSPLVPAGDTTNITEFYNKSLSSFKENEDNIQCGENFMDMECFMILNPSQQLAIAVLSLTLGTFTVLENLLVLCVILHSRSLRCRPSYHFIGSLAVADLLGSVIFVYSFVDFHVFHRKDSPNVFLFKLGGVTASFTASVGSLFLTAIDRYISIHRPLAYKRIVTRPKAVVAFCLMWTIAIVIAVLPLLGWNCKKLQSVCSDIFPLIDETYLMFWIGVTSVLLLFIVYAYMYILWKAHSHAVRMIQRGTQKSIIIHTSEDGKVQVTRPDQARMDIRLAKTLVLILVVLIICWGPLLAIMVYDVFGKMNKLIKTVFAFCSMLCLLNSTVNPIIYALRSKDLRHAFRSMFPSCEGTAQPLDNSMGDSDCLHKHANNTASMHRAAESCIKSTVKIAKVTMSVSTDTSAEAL

Compound: CCCCCCC(C)(C)c1ccc([C@@H]2C[C@H](O)CC[C@H]2CCCO)c(O)c1 [CP-55,940, reference compound]
- [35S]GTPγS Binding Emax (CB1Rs [1]): 0.26 ± 0.01 ^a pmole/mg
- intrinsic activity at CB1Rs (CB1Rs [1]): full CB1R agonists
- [35S]GTPγS Binding (CB1Rs [1]; drug 100 nM): 0.20 ± 0.04 pmol/mg
- [35S]GTPγS Binding + O-2050 (1 μM) (CB1Rs [1]; drug 100 nM co-incubated with CB1R antagonist O-2050 1 μM): 0.06 ± 0.03 pmol/mg
- [35S]GTPγS Binding (CB1Rs [1]; [4]): 0.32 ± 0.02 pmole/mg and 0.32 ± 0.02 ^c, pmole/mg

Compound: CCCCn1cc(C(=O)c2cccc3ccccc23)c2c(O)cccc21 [M1]
- [35S]GTPγS Binding Emax (CB1Rs [1]): 0.14 ± 0.01 ^b pmole/mg
- intrinsic activity at CB1Rs (CB1Rs [1]): partial agonist activity
- [35S]GTPγS Binding (CB1Rs [1]; drug 1 μM): 0.17 ± 0.01 pmol/mg
- [35S]GTPγS Binding + O-2050 (1 μM) (CB1Rs [1]; [5]): 0.07 ± 0.01 pmol/mg
- [35S]GTPγS Binding (CB1Rs [1]; [4]): 0.14 ± 0.01 pmole/mg and 0.14 ± 0.01 ^a pmole/mg
- locomotor activity (locomotor activity; [6]): reduction of locomotor activity similar to that observed with administration of JWH-073
- minimum core body temperature recorded ([2]; mice): 30.32 ± 0.66 °C
- time to maximal core body temperature reduction (Tmax) ([2]; mice): 58.00 ± 4.64 min

Compound: O=C(c1cccc2ccccc12)c1cn(CCCCO)c2ccccc12 [M5, 1-(4-hydroxybutyl-1H-indole-3-yl)(naphthalen-1-yl)-methanone]
- intrinsic activity at CB1Rs (CB1Rs [1]): partial agonist activity
- [35S]GTPγS Binding (CB1Rs [1]; drug 1 μM): 0.12 ± 0.00 pmol/mg
- [35S]GTPγS Binding + O-2050 (1 μM) (CB1Rs [1]; [5]): 0.05 ± 0.01 pmol/mg
- [35S]GTPγS Binding (CB1Rs [1]; [4]): 0.16 ± 0.02 pmole/mg and 0.16 ± 0.02 ^a pmole/mg

Compound: CCCCCn1cc(C(=O)c2cccc3ccccc23)c2ccccc21 [JWH-018, reference compound]
- EC50 (CB1Rs [1]; read-out: EC50 for G-protein activation, JWH-018 alone): 8 nM
- locomotor activity (locomotor activity; JWH-018 3 mg/kg i.p. alone): locomotor suppression
- maximal decrease in core body temperature to [2, 7]: 30.28 +/− 0.71 °C
- catalepsy (catalepsy; [7]): catalepsy
- analgesia (tail flick assay) (analgesia (tail flick); [7]): robust analgesia

Compound: CCCCn1cc(C(=O)c2cccc3ccccc23)c2cccc(O)c21 [M4]
- antagonism of CB1R agonists and inverse agonists in [35S]GTPγS binding (CB1Rs [1]; M4 10 μM with 100 nM CP, 1 μM JWH-018, 500 nM JWH-073, 10 μM Rimonabant or AM251): significantly antagonized
- Schild plot slope (CB1Rs [1]; M4 against JWH-018): 0.97
- effect on basal [35S]GTPγS binding (CB1Rs [1]; M4 alone, 0.1 nM to 10 μM): neither significantly increased
- intrinsic activity at CB1Rs (CB1Rs [1]): lacks significant intrinsic activity
- antagonism of JWH-018-induced locomotor suppression (locomotor activity; [8]): no difference
- JWH-018-induced hypothermia, area under the curve 0–500 minutes ([2]; M4 10 mg/kg i.p. + JWH-018 3 mg/kg i.p. vs JWH-018 alone, n=5): significantly attenuated hypothermia
- change in body temperature ([2]; M4 10 mg/kg i.p. alone, mice): no significant change in body temperature
- core body temperature minimum, JWH-018-induced hypothermia with M4 ([2]; M4 10 mg/kg i.p. co-administered with JWH-018 3 mg/kg i.p., mice): 33.09 +/− 0.70 °C
- antagonism of JWH-018-induced catalepsy (catalepsy; [8]): no difference
- antagonism of JWH-018-induced analgesia (analgesia (tail flick); [8]): no difference

Compound: CCCCn1cc(C(=O)c2cccc3ccccc23)c2ccccc21 [JWH-073, (1-butyl-1H-indole-3-yl)-1-naphthalenyl-methanone, reference compound]
- [35S]GTPγS Binding Emax (CB1Rs [1]): 0.27 ± 0.01 ^a pmole/mg
- intrinsic activity at CB1Rs (CB1Rs [1]): full CB1R agonists
- [35S]GTPγS Binding (CB1Rs [1]; drug 1 μM): 0.27 ± 0.04 pmol/mg
- [35S]GTPγS Binding + O-2050 (1 μM) (CB1Rs [1]; [5]): 0.07 ± 0.02 pmol/mg
- [35S]GTPγS Binding (CB1Rs [1]; [4]): 0.28 ± 0.03 pmole/mg and 0.28 ± 0.03 ^c pmole/mg
- locomotor activity (locomotor activity; [6]): locomotor suppression
- minimum core body temperature recorded ([2]; mice): 29.74 ± 1.44 °C
- time to maximal core body temperature reduction (Tmax) ([2]; mice): 54.17 ± 5.23 min

Compound: CCCCn1cc(C(=O)c2cccc3ccccc23)c2ccc(O)cc21 [M3]
- Ki (CB1Rs [3]; read-out: CB1R affinity (Ki), displacement of [3H]CP-55,940, mouse brain homogenates, n=4): 1280 ± 470 nM
- intrinsic activity at CB1Rs (CB1Rs [1]): partial agonist activity
- [35S]GTPγS Binding (CB1Rs [1]; drug 1 μM): 0.04 ± 0.00 pmol/mg
- [35S]GTPγS Binding + O-2050 (1 μM) (CB1Rs [1]; [5]): 0.02 ± 0.01 pmol/mg
- [35S]GTPγS Binding (CB1Rs [1]; [4]): 0.11 ± 0.02 pmole/mg and 0.11 ± 0.02 ^a, ^b pmole/mg

Compound: O=C(O)CCCn1cc(C(=O)c2cccc3ccccc23)c2ccccc21 [M6, 4-(3-(1-naphthoyl)-1H-indole-1-yl)-1-butanoic acid]
- displacement of [3H]CP-55,940 specific binding (CB1Rs [3]; concentrations as high as 10 μM, n=3): less than 10%
